Experiment [1] relates to Platelet. Briefly: Inhibition of platelet-activating factor-induced platelet aggregation in pig blood. To be noted: Sus scrofa. It counts as functional, cell-based. The procedure, abridged: (§1)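 Pig blood was spun at 1000g for 10 min to give PRP and at 1500g for 10 min to give PPP. PRP was adjusted to 2 × 10^8 platelets/ml with autologous PPP. The sample was preincubated with test agent or NS. Agonist final concentrations, each in NS: ADP 10 µM, AA 350 µM, PAF 0.1 µM, thrombin 0.1 U/ml. Optical aggregometry ran 5 min at 37 °C. Peak height gave maximal aggregation; % inhibition versus NS gave IC50.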

Experiment [2] deals with Platelet. The experiment in a line: Inhibition of arachidonic acid-induced platelet aggregation in pig blood. To be noted: Sus scrofa. In kind it is functional, cell-based. The procedure, abridged:
as §1

The test system of experiment [3] is Rattus norvegicus. Briefly: Antithrombotic activity in Wistar rat assessed as wet thrombus weight at 15 umol/kg. In kind it is functional. Summed up: (§2)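 Male Wistar rats (250–300 g) got the test agent orally, dissolved in NS and kept on ice; NS served as vehicle. After 45 min, rats were anesthetized with pentobarbital sodium (80.0 mg/kg ip). An extracorporeal carotid artery–jugular vein polyethylene cannula holding a weighed 6 cm thread was placed, and the wet thrombus weight on the thread was recorded.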

The subject of experiment [4] is Rattus norvegicus. The experiment in a line: Antithrombotic activity in Wistar rat assessed as wet thrombus weight at 5 umol/kg. In kind it is functional. Summed up: as §2
Experiment [5] deals with Platelet. The experiment in a line: Inhibition of adenosine diphosphate-induced platelet aggregation in pig blood. In kind it is functional, cell-based. To be noted: Sus scrofa. The procedure, abridged: as §1
Experiment [6] deals with Platelet. The experiment in a line: Inhibition of thrombin-induced platelet aggregation in pig blood. In kind it is functional, cell-based. The settings on record: Sus scrofa. Summed up: as §1
Experiment [7] relates to Rattus norvegicus. The experiment in a line: Antithrombotic activity in Wistar rat assessed as wet thrombus weight at 50 nmol/kg. In kind it is functional. Summed up:
(§3)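 Dose series (5 µmol/kg, 500 nmol/kg, 50 nmol/kg, 5 nmol/kg) given by intravenous injection to male Wistar rats (250–300 g) in an arteriovenous cannula model containing a weighed 6 cm thread. Anesthesia was pentobarbital sodium (80.0 mg/kg ip) with NS vehicle. Wet thrombus weight is given as mean ± SD, n = 12.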

Experiment [8] relates to Rattus norvegicus. Briefly: Antithrombotic activity in Wistar rat assessed as wet thrombus weight at 5 nmol/kg. It counts as functional. The procedure, abridged:
as §3

For experiment [9], the system named is Rattus norvegicus. The experiment in a line: Antithrombotic activity in Wistar rat assessed as wet thrombus weight at 500 nmol/kg. In kind it is functional. The procedure, abridged: as §3
The subject of experiment [10] is Rattus norvegicus. The experiment in a line: Antithrombotic activity in Wistar rat assessed as wet thrombus weight at 22 x 5 umol/kg. It counts as functional. The procedure, abridged: as §2
Experiment [11] has as its system Rattus norvegicus. Briefly: Antithrombotic activity in Wistar rat assessed as wet thrombus weight at 110 x 5 umol/kg. It counts as functional. The procedure, abridged:
as §2

For 22 compounds, IC50 and Activity results are on record in ChEMBL document CHEMBL1142506, “(3S)-N-(L-Aminoacyl)-1,2,3,4-tetrahydroisoquinolines, a class of novel antithrombotic agents: synthesis, bioassay, 3D QSAR, and ADME analysis” (Bioorg Med Chem, 2008).

Square brackets hold non-standard residues; d marks the D form. Peptide text beside a SMILES is read from it. Tic = O=C(O)[C@@H]1Cc2ccccc2CN1

Turning to `O=C(O)[C@@H]1Cc2ccccc2CN1`, the IC50 came out at 0.96 µM in the experiment with Platelet [1], 0.452 µM with Platelet [2], 0.552 µM with Platelet [5] and 0.882 µM in the experiment with Platelet [6]. The Activity in the experiment on Rattus norvegicus [3] turned out to be 21.52 mg; in the experiment on Rattus norvegicus [4], 26.88 mg.
`C[C@H](N)C(=O)N1Cc2ccccc2C[C@H]1C(=O)O` (H-Ala-[Tic]-OH): the IC50 in the experiment on Platelet [1] was determined as 0.945 µM; in the experiment with Platelet [2], 0.44 µM; in the experiment on Platelet [5], 0.651 µM; in the experiment with Platelet [6], 0.741 µM. In the experiment with Rattus norvegicus [4], the Activity was found to be 20.3 mg.
On to `N=C(N)NCCC[C@H](N)C(=O)N1Cc2ccccc2C[C@H]1C(=O)O` (H-Arg-[Tic]-OH), for which the IC50 with Platelet [1] amounted to 0.517 µM; with Platelet [2] it was 0.217 µM; with Platelet [5], 0.21 µM; with Platelet [6] it was 0.565 µM. Moreover, the Activity in the experiment on Rattus norvegicus [4] was 20.06 mg.
For the compound `NC(=O)C[C@H](N)C(=O)N1Cc2ccccc2C[C@H]1C(=O)O` (H-Asn-[Tic]-OH), the IC50 stood at 0.36 µM in the experiment on Platelet [1], 0.407 µM in the experiment on Platelet [2], 0.534 µM in the experiment with Platelet [5] and 0.495 µM in the experiment on Platelet [6]. The Activity with Rattus norvegicus [4] turned out to be 22.66 mg.
With `N[C@@H](CC(=O)O)C(=O)N1Cc2ccccc2C[C@H]1C(=O)O` (H-Asp-[Tic]-OH), the IC50 in the experiment with Platelet [1] worked out at 0.383 µM; in the experiment with Platelet [2], 0.369 µM; in the experiment with Platelet [5], 0.345 µM; with Platelet [6], 0.902 µM. Besides, in the experiment on Rattus norvegicus [4], the Activity is 20.3 mg.
On the same counts, the results for `NC(=O)CC[C@H](N)C(=O)N1Cc2ccccc2C[C@H]1C(=O)O` (H-Gln-[Tic]-OH) are 0.392 µM, 0.351 µM, 0.302 µM, 0.555 µM and 21.3 mg.
Regarding `N[C@@H](CCC(=O)O)C(=O)N1Cc2ccccc2C[C@H]1C(=O)O` (H-Glu-[Tic]-OH), the IC50 in the experiment on Platelet [1] was 0.544 µM; in the experiment on Platelet [2], 0.298 µM; with Platelet [5], 0.494 µM; in the experiment on Platelet [6], 0.589 µM. In the experiment on Rattus norvegicus [4], the Activity was 20.87 mg.
On the same counts, the results for `NCC(=O)N1Cc2ccccc2C[C@H]1C(=O)O` (H-Gly-[Tic]-OH) are 0.875 µM, 0.423 µM, 0.365 µM, 0.761 µM and 21.17 mg.
As to `N[C@@H](Cc1c[nH]cn1)C(=O)N1Cc2ccccc2C[C@H]1C(=O)O` (H-His-[Tic]-OH), the IC50 in the experiment on Platelet [1] turned out to be 0.67 µM; with Platelet [2], 0.521 µM; with Platelet [5] it was 0.324 µM; with Platelet [6], 0.684 µM. Also, in the experiment on Rattus norvegicus [4], the Activity is reported as 21.78 mg.
Regarding `CC[C@H](C)[C@H](N)C(=O)N1Cc2ccccc2C[C@H]1C(=O)O` (H-Ile-[Tic]-OH), the IC50 in the experiment on Platelet [1] was 0.831 µM; with Platelet [2] it was 0.465 µM; in the experiment with Platelet [5] it was 0.315 µM; in the experiment on Platelet [6] it was 0.674 µM. Moreover, in the experiment with Rattus norvegicus [4], the Activity is listed as 21.14 mg.
On the same counts, the results for `CC(C)C[C@H](N)C(=O)N1Cc2ccccc2C[C@H]1C(=O)O` (H-Leu-[Tic]-OH) are 0.892 µM, 0.238 µM, 0.336 µM, 0.73 µM and 19.12 mg.
`NCCCC[C@H](N)C(=O)N1Cc2ccccc2C[C@H]1C(=O)O` (H-Lys-[Tic]-OH): the IC50 was 0.472 µM in the experiment on Platelet [1], 0.344 µM with Platelet [2], 0.323 µM in the experiment on Platelet [5] and 0.829 µM in the experiment with Platelet [6]. In addition, in the experiment with Rattus norvegicus [4], the Activity was 21.31 mg.
Turning to `CSCC[C@H](N)C(=O)N1Cc2ccccc2C[C@H]1C(=O)O` (H-Met-[Tic]-OH), the IC50 with Platelet [1] is 0.409 µM; with Platelet [2] it was 0.43 µM; in the experiment on Platelet [5] it was 0.265 µM; in the experiment with Platelet [6] it was 0.607 µM. In addition, the Activity in the experiment with Rattus norvegicus [4] was found to be 19.56 mg.
On the same counts, the results for `N[C@@H](Cc1ccccc1)C(=O)N1Cc2ccccc2C[C@H]1C(=O)O` (H-Phe-[Tic]-OH) are 0.527 µM, 0.573 µM, 0.37 µM, 0.851 µM and 22.23 mg.
As to `O=C(O)[C@@H]1Cc2ccccc2CN1C(=O)[C@@H]1CCCN1` (H-Pro-[Tic]-OH), the IC50 in the experiment on Platelet [1] came to 0.507 µM; with Platelet [2] it was 0.382 µM; in the experiment with Platelet [5], 0.373 µM; with Platelet [6] it was 0.59 µM. Also, the Activity in the experiment on Rattus norvegicus [4] was 21.09 mg.
For the compound `N[C@@H](CO)C(=O)N1Cc2ccccc2C[C@H]1C(=O)O` (H-Ser-[Tic]-OH), the IC50 with Platelet [1] turned out to be 0.267 µM; with Platelet [2] it was 0.215 µM; in the experiment on Platelet [5] it was 0.103 µM; in the experiment with Platelet [6] it was 0.498 µM. Further, the Activity with Rattus norvegicus [4] is listed as 18 mg; in the experiment with Rattus norvegicus [7], 22.54 mg; in the experiment on Rattus norvegicus [8] it was 28.58 mg; in the experiment with Rattus norvegicus [9], 18.31 mg.
On to `C[C@@H](O)[C@H](N)C(=O)N1Cc2ccccc2C[C@H]1C(=O)O` (H-Thr-[Tic]-OH), for which the IC50 in the experiment with Platelet [1] was 0.404 µM; with Platelet [2], 0.535 µM; in the experiment with Platelet [5], 0.24 µM; in the experiment on Platelet [6] it was 0.879 µM. Further, the Activity in the experiment with Rattus norvegicus [4] stood at 20.73 mg.
As to `N[C@@H](Cc1c[nH]c2ccccc12)C(=O)N1Cc2ccccc2C[C@H]1C(=O)O` (H-Trp-[Tic]-OH), the IC50 is 0.422 µM in the experiment with Platelet [1], 0.572 µM in the experiment on Platelet [2], 0.194 µM with Platelet [5] and 0.72 µM in the experiment with Platelet [6]. Also, the Activity in the experiment on Rattus norvegicus [4] came to 19.47 mg.
On the same counts, the results for `N[C@@H](Cc1ccc(O)cc1)C(=O)N1Cc2ccccc2C[C@H]1C(=O)O` (H-Tyr-[Tic]-OH) are 0.668 µM, 0.526 µM, 0.327 µM, 0.738 µM and 20.92 mg.
Turning to `CC(C)[C@H](N)C(=O)N1Cc2ccccc2C[C@H]1C(=O)O` (H-Val-[Tic]-OH), the half-inhibitory concentration (IC50) stood at 0.632 µM with Platelet [1], 0.666 µM with Platelet [2], 0.389 µM with Platelet [5] and 0.653 µM in the experiment with Platelet [6]. In the experiment on Rattus norvegicus [4], the Activity is reported as 20.12 mg.
In the case of `CC(=O)Oc1ccccc1C(=O)O` [ASPIRIN], the results for the Activity in the experiment on Rattus norvegicus [10] and in the experiment on Rattus norvegicus [11] were 27.6 mg and 13.22 mg, respectively.
As for `O=C(O)[C@@H]1Cc2c([nH]c3ccccc23)CN1` [CYCLOMETHYLTRYPTOPHAN], the IC50 with Platelet [1] is 3.18 µM; with Platelet [2], 3.43 µM; in the experiment on Platelet [5], 3.32 µM; in the experiment with Platelet [6], 3.29 µM.
